Measured values of several laboratories.
Each line is one published result; the experiments were not run side by side.
Target: Phosphatidylinositol 4,5-bisphosphate 3-kinase catalytic subunit beta isoform (PIK3CB, Homo sapiens, UniProt P42338)

| SMILES | assay | conditions | remaining binding [%] |
| --- | --- | --- | --- |
| CN(C)C(=O)Cn1cc(-c2nc(C3(c4ccc(-c5cnc(N)nc5)cc4)CC3)no2)cn1 | cell-free assay, competition with immobilised ligand | 1 µM | 96 |
| Cc1cnn2ncc(-c3ccnc(N(C)C)n3)c2c1 | binding | 1 µM | 74 |
| Nc1c(C(=O)NCc2ccc(C(=O)NCCCC3CCCCC3)cc2)cnn1-c1ccccc1 | cell-free assay, competition with immobilised ligand | 0.1 µM | 100 |
| CCN1CCN(Cc2ccc(C(=O)Nc3ccc(C)c(Oc4ccc5c(c4)CC(=O)N5)c3)cc2C(F)(F)F)CC1 | binding, competition with immobilised ligand | 1 µM | 100 |
| N[C@@H]1CCN(c2nccc(-c3cnn4ncccc34)n2)C1 | binding | 1 µM | 100 |
| C[C@@H](c1ccc(-n2cnc3c(N)ncnc32)cc1)N1CCc2nn(C)c(Cc3ccccc3)c2C1=O | binding, competition with immobilised ligand | 0.1 µM | 99 |
| CN(C)c1nccc(-c2cnn3ncccc23)n1 | binding | 1 µM | 50 |
| c1cncc(-c2cccc(Nc3nccc(NC4CCCCC4)n3)c2)c1 | binding, competition with immobilised ligand | 10 µM | 100 |
| F[C@@H]1CCN(c2nccc(-c3cnn4ncccc34)n2)C1 | binding | 1 µM | 100 |
| CNC(=O)[C@@H]1CC[C@@H](n2c(-c3ccc4cnccc4c3)nc3ccc(C(=O)NCc4cccc(C(N)=O)c4)cc32)C1 | binding, competition with immobilised ligand | 1 µM | 100 |
| O=C(c1ccc(Nc2ncc(Cl)c(-c3cc4ccccc4s3)n2)cc1)N1CCC(N2CCCC2)CC1 | binding, competition with immobilised ligand | 1 µM | 100 |
| O=c1nc(-c2ccccn2)sc2ccccc12 | cell-free assay, competition with immobilised ligand | 1 µM | 100 |
| COc1cnc(Nc2cccc(S(N)(=O)=O)c2)nc1N1CCN(c2ccccc2)CC1 | binding, competition with immobilised ligand | 1 µM | 86 |
| FC(F)(F)Oc1cccc(-c2cnc3ccc(-c4ccncc4)nn23)c1 | cell-free assay, competition with immobilised ligand | 5 µM | 48 |
| O=C(NCCCN1CCOCC1)c1ccc(Nc2ncc(Cl)c(-c3ccc(Cl)s3)n2)cc1 | binding, competition with immobilised ligand | 1 µM | 99 |
| C[C@@H]1CN(c2cc(-c3n[nH]c4ccc(OC5(C)CC5)cc34)ncn2)C[C@H](C)O1 | cell-free assay, competition with immobilised ligand | 0.1 µM | 59 |
| O=C(Nc1c[nH]nc1C(=O)NC1CCNCC1)c1cc(F)cc(F)c1 | binding, competition with immobilised ligand | 1 µM | 100 |
| CN(c1ccnc(CNc2nc(Nc3ccc4c(c3)CC(=O)N4)ncc2C(F)(F)F)n1)S(C)(=O)=O | cell-free assay, competition with immobilised ligand | 1 µM | 100 |
| c1cnn2ncc(-c3ccnc(N4CCC45COC5)n3)c2c1 | binding | 1 µM | 62 |
| O=C(c1ccc(Nc2nccc(-c3cc4ccccc4s3)n2)cc1)N1CCC(N2CCCC2)CC1 | binding, competition with immobilised ligand | 1 µM | 86 |
| COc1ccc2c(O[C@@H]3C[C@H]4C(=O)N[C@]5(C(=O)O)CC5/C=C\CCCCC[C@H](NC(=O)OC5CCCC5)C(=O)N4C3)cc(-c3csc(NC(=O)C(C)C)n3)nc2c1C (stereo partly drawn) | cell-free assay, competition with immobilised ligand | 1 µM | 62 |
